Reference: article PMC3909687 (Biochimica et biophysica acta, 2012)

Biological target: T1, CC1736 (Caulobacter vibrioides, UniProt Q9A7I7)
T1 sequence (Q9A7I7 1-148): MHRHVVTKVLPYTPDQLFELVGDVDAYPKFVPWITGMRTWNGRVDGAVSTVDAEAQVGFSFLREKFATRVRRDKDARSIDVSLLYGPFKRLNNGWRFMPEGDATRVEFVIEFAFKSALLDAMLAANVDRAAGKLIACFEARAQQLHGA
Experiment: spin-column desalting separation, lipid extraction, HPLC-UV
Format: binding
How it was run: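 Protein (2-3 nmol; cytochrome c 8-10 nmol as control) incubated with ligand (0.005–0.27 mM) in 20 mM MES pH 6.4, 100 mM NaCl, 5.0 mM CaCl2, 0.1 mM dodecyl maltoside, 1.0 mM TCEP, 2% ethanol, 45 min, 30 °C. Desalting spin column; protein by Lowry; eluate lipids by reversed-phase HPLC-UV.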

Kd | SMILES
35 ± 16 µM | COC1=C(OC)C(=O)C(C/C=C(\C)CC/C=C(\C)CCC=C(C)C)=C(C)C1=O [Q3]
18 ± 2 µM | COC1=C(OC)C(=O)C(C/C=C(\C)CCC=C(C)C)=C(C)C1=O [Q2]
140 ± 77 µM | COC1=CC(=O)C(C)=C(C/C=C(\C)CC/C=C(\C)CCC=C(C)C)C1=O [DMQ3]
